The term IC50 denotes the concentration needed to halve the response being measured.

Results on 3 compounds are retold here after ChEMBL document CHEMBL2439950, “Arylamino methylene bisphosphonate derivatives as bone seeking matrix metalloproteinase inhibitors” (Bioorg Med Chem, 2013).

For one series, the system named is Hydroxyapatite. The experiment in a line: Binding affinity to bone mineral hydroxyapatite assessed as adsorbed level at 100 uM after 2 hrs by UV-spectrophotometric analysis. The method, boiled down: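 Duplicate 5 ml aliquots of 100 μM bisphosphonic acid in 50 mM Tris-HCl pH 7.5, stirred with 4 mg hydroxyapatite at 37 °C for 2 h. After centrifugation (10 min, 8000 rpm) and 0.22 μm filtration, supernatant absorbance was quantified against calibration lines.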

Another series deals with Neutrophil collagenase (Homo sapiens, UniProt P22894). The experiment in a line: Inhibition of MMP8 catalytic domain (unknown origin) using Mca-Pro-Leu-Gly-Leu-Dpa-Ala-Arg-NH2 as substrate incubated for 30 mins prior to substrate addition measured after 2 to 4 hrs by fluorometric assay. The method, boiled down:
(§1)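 Catalytic domains of MMP-8, MMP-9 or MMP-14 were preincubated 30 min at 25 °C with inhibitor (six concentrations, 0.1 nM–100 μM) in 50 mM Tris-HCl pH 7.5, 200 mM NaCl, 1 mM CaCl2, 1 μM ZnCl2, 0.05% Brij-35, 1% DMSO. Substrate was added to 2.5 μM final for 2–4 h at 37 °C, then acetic acid stop. Fluorescence read at 340/405 nm, in triplicate; IC50 fitted from percent inhibition.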

Series [1] deals with Matrix metalloproteinase-14 (Homo sapiens, UniProt P50281). The experiment in a line: Inhibition of MMP14 catalytic domain (unknown origin) using Mca-Pro-Leu-Gly-Leu-Dpa-Ala-Arg-NH2 as substrate incubated for 30 mins prior to substrate addition measured after 2 to 4 hrs by fluorometric assay. The method, boiled down: as §1
Series [2] is described as follows: Cytotoxicity against human HepG2 cells assessed as cell viability at 100 uM after 48 hrs by MTT assay. The settings on record: read-out: Activity. In kind it is cell-based. The method, boiled down: (§2)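 J774 A.1 cells were grown in DMEM and HepG2 in MEM, each with 10% FBS, penicillin, streptomycin and 2 mM L-glutamine, at 37 °C in 5% CO2. Seeded at 1-5·10^4 cells/well with half-log diluted compounds, 1% DMSO final, for 48 h. MTT was added to 0.5 mg/mL final for 3-4 h, solubilized in 50% DMSO/50% EtOH, and read at 570 nm. Background came from Triton X-100 lysed wells, and viability was taken relative to untreated controls.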

For series [3], the target named is Matrix metalloproteinase-9 (Homo sapiens, UniProt P14780). As to the kind of experiment: Inhibition of MMP9 catalytic domain (unknown origin) using Mca-Pro-Leu-Gly-Leu-Dpa-Ala-Arg-NH2 as substrate incubated for 30 mins prior to substrate addition measured after 2 to 4 hrs by fluorometric assay. The method, boiled down: as §1
Series [4] concerns the target 72 kDa type IV collagenase (Homo sapiens, UniProt P08253). As to the kind of experiment: Inhibition of APMA-activated recombinant human MMP2 using Mca-Pro-Leu-Gly-Leu-Dpa-Ala-Arg-NH2 as substrate incubated for 30 mins prior to substrate addition measured after 2 to 4 hrs by fluorometric assay. The method, boiled down: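 Human pro-MMP-2 was activated with 2 mM APMA for 1 h at 37 °C. Enzyme and inhibitor (six concentrations, 0.1 nM–100 μM) were preincubated 30 min at 25 °C in Tris-HCl pH 7.5 buffer with NaCl, CaCl2, ZnCl2, Brij-35 and 1% DMSO. Substrate was added to 2.5 μM final, run 2–4 h at 37 °C, and stopped with 3% acetic acid. Fluorescence read at ex 340/em 405 nm, in triplicate; IC50 from percent inhibition versus no-inhibitor controls.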

Series [5] can be described thus: Cytotoxicity against mouse J774A1 cells assessed as cell viability at 100 uM after 48 hrs by MTT assay. In kind it is functional. The settings on record: J774.A1, 48 h, read-out: Activity. The method, boiled down: as §2
A general note: Formazan colour is commonly taken as a measure of viable cells.

Neutrophil collagenase, sequence (P22894 whole entry, the tested form may be a part): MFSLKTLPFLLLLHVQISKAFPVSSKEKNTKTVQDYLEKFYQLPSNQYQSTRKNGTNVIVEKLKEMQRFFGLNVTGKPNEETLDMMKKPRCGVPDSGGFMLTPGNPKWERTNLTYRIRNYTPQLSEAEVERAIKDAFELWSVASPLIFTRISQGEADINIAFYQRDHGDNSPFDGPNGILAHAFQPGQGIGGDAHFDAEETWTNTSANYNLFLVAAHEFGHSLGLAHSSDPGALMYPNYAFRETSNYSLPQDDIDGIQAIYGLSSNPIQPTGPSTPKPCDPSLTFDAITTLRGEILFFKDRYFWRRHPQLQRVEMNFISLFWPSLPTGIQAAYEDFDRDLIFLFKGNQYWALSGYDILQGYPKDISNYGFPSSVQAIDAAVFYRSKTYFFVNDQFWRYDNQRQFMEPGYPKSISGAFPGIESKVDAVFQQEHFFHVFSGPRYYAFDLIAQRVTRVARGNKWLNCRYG
72 kDa type IV collagenase, sequence (P08253 whole entry): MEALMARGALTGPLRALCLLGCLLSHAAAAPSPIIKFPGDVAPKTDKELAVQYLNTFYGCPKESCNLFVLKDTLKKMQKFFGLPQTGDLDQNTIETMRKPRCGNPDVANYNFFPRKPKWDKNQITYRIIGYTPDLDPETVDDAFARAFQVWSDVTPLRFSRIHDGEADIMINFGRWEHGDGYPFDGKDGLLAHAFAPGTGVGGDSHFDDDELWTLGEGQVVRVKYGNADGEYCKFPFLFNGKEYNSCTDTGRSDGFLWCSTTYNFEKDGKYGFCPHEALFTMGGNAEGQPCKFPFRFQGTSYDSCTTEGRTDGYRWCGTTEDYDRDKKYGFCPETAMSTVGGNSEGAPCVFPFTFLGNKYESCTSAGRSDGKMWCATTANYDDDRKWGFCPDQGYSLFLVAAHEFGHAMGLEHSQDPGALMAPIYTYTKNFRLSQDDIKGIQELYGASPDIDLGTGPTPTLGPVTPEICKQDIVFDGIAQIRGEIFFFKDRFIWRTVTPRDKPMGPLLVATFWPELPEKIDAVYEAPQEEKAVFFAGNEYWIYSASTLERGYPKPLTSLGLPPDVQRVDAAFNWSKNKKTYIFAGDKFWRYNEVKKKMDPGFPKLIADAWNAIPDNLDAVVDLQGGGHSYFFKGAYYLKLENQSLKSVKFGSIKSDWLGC
Matrix metalloproteinase-9, sequence (P14780 whole entry, the tested form may be a part): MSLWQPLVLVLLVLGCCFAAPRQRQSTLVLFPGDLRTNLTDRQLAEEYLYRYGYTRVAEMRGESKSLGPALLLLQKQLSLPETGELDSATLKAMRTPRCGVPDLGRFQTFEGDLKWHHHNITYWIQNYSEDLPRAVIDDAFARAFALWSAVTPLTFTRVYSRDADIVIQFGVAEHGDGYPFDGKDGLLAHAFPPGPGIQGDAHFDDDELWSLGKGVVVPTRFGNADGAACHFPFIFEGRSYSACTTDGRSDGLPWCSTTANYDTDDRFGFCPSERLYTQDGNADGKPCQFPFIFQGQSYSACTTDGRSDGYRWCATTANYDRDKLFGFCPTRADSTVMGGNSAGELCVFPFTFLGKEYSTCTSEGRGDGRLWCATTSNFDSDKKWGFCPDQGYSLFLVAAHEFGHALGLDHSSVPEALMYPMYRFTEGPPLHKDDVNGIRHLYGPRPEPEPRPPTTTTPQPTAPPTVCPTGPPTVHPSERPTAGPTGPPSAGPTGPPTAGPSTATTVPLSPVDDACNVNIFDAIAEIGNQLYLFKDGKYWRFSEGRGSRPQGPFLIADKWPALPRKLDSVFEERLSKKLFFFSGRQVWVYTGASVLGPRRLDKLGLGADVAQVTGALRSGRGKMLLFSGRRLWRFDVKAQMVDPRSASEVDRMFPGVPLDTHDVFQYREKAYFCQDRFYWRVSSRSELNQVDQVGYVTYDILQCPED

As to `O=P(O)(O)C(Nc1cccc(C(F)(F)F)c1)P(=O)(O)O`, the Activity with Hydroxyapatite amounted to 50.3%. Besides, the IC50 was over 100 µM on Neutrophil collagenase, over 100 µM in series [1], over 100 µM in series [3] and 20.8 µM in series [4]. The viability at 48 h, 100 µM in series [2] is 83%. Further, the viability at 100 µM in series [5] was determined as 62%.
Consider `O=P(O)(O)C(Nc1ccc(Cl)c(Cl)c1)P(=O)(O)O` [3,4-DICHLOROPHENYLAMINOMETHYLENEBISPHOSPHONIC ACID], for which, in the series with Hydroxyapatite, the Activity amounted to 53.5%. Besides, the half-maximal inhibitory concentration (IC50) on Neutrophil collagenase is 25.5 µM; in series [1], 20 µM; in series [3], over 100 µM; in series [4], over 100 µM. The viability at 48 h, 100 µM in series [2] turned out to be 98%. Besides, the viability at 100 µM in series [5] was 81%.
In the case of `O=P(O)(O)C(Nc1ccc(Oc2ccc(Cl)cc2)cc1)P(=O)(O)O`, the Activity in the series on Hydroxyapatite was 52.1%. Moreover, the half-maximal inhibitory concentration (IC50) was 39.9 µM at Neutrophil collagenase, 76 µM in series [1], 55 µM in series [3] and 2.1 µM in series [4]. Moreover, the viability at 48 h, 100 µM in series [2] turned out to be 87%. The viability at 100 µM in series [5] amounted to 73%.
